# Measurements of several laboratories.
# F10: Coagulation factor X (F10, Homo sapiens, UniProt P00742)
# MMP2: 72 kDa type IV collagenase (MMP2, Homo sapiens, UniProt P08253)
# PRKCE: Protein kinase C epsilon type (PRKCE, Homo sapiens, UniProt Q02156)
# UCHL1: Ubiquitin carboxyl-terminal hydrolase isozyme L1 (UCHL1, Homo sapiens, UniProt P09936)
SMILES,target,test,conditions,inhibition [%]
CC(C)=CCCC1(C)C=Cc2c(O)c3c(c(CC=C(C)C)c2O1)OC12C(=CC4CC1C(C)(C)OC2(C/C=C(/C)C(=O)O)C4O)C3=O (stereo not shown),"Histone-lysine N-methyltransferase SETD7 (SETD7, Homo sapiens, UniProt Q8WTS6)",cell-free assay,10 µM,11
c1ccc(C(NCCNC(c2ccccc2)c2ccccc2)c2ccccc2)cc1,F10,"enzyme activity, inhibitor",10 µM,-9
Cn1cc(-c2cc(F)cc(N3CCn4c(cc5c4CCCC5)C3=O)c2CO)cc(Nc2ccc(N3CCN(C4COC4)CC3)cn2)c1=O,"G protein-coupled receptor kinase 5 (GRK5, Homo sapiens, UniProt P34947)","enzyme activity, inhibitor",0.1 µM,4
CCOC(=O)c1ccc(OC(=O)CCCCCNC(=N)N)cc1,MMP2,"enzyme activity, inhibitor",10 µM,26
CC(C)C[C@H](NC(=O)[C@H](Cc1ccccc1)NC(=O)c1cnccn1)B(O)O,F10,"enzyme activity, inhibitor",33 µM,48.8
C#Cc1n[nH]c2c(-c3cn([C@@H](C)c4ccccc4)c(=O)[nH]c3=O)cc(F)cc12,PRKCE,"enzyme activity, inhibitor",0.1 µM,7.2
CN1CCN(c2nc(N)c3ccccc3n2)CC1,"Neuronal acetylcholine receptor subunit alpha-7 (CHRNA7, Homo sapiens, UniProt P36544)","ligand displacement, radioligand",0.1 µM,31.9
N=C(N)c1ccc2cc(OC(=O)c3ccc(N=C(N)N)cc3)ccc2c1,UCHL1,"enzyme activity, inhibitor",10 µM,0
Cc1ncc(C)n2nc(/C=C/c3nc(N4CCCC4)cc(N4CCOCC4)n3)nc12,MMP2,"enzyme activity, inhibitor",10 µM,3
CN(C)C(=O)COC(=O)Cc1ccc(OC(=O)c2ccc(NC(=N)N)cc2)cc1,UCHL1,"enzyme activity, inhibitor",10 µM,7
COc1cc(Nc2ncc(F)c(Nc3ccc4c(n3)NC(=O)C(C)(C)O4)n2)cc(OC)c1OC,"Epithelial discoidin domain-containing receptor 1 (DDR1, Homo sapiens, UniProt Q08345)","binding, competition with immobilised ligand",10 µM,100
COc1ccc(S(=O)(=O)N(CC(=O)NO)CC(C)C)cc1,MMP2,"enzyme activity, inhibitor",0.1 µM,71
CCN(CC)CCCC[C@H](NC(=O)[C@H](CC(C)C)NC(=O)[C@H](C)NC(=O)[C@H](Cc1ccccc1)NC(=O)c1ccc(C(C)(C)C)cc1)C(=O)N[C@@H](CO)C(=O)OC,"Beta-2 adrenergic receptor (ADRB2, Homo sapiens, UniProt P07550)","ligand displacement, radioligand",10 µM,-1
O=C(Nc1cccnn1)N1CCN([C@@H]2CCOc3cc(C(F)(F)F)ccc32)CC1,"Prostacyclin receptor (PTGIR, Homo sapiens, UniProt P43119)",cell-free assay,20 µM,-15
C#Cc1n[nH]c2c(-c3cn(C(C)c4ccccn4)c(=O)[nH]c3=O)cc(F)cc12 (stereo not shown),PRKCE,"enzyme activity, inhibitor",1 µM,3.8
Cn1cc(-c2cccc(N3CCc4c(sc5c4CC(C)(C)C5)C3=O)c2CO)cc(Nc2ccncn2)c1=O,"G protein-coupled receptor kinase 6 (GRK6, Homo sapiens, UniProt P43250)","enzyme activity, inhibitor",1 µM,-1
